By Ki is commonly meant a dissociation constant, usually derived from enzyme kinetics or from competition with a known ligand.

These results are taken from ChEMBL document CHEMBL1148248, “Potentiation of cytotoxic drug activity in human tumour cell lines, by amine-substituted 2-arylbenzimidazole-4-carboxamide PARP-1 inhibitors” (Bioorg Med Chem Lett, 2004).

SMILES strings stand for the structures.

Test [1] has as its system A549. The test is described as follows: Cytotoxic potentiation factor of temoxolomide in human A549 tumor cell line at 0.4 uM concentration. It is filed as functional. The procedure, abridged: (§1)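 Exponentially growing cells were exposed to increasing concentrations of cytotoxic drug (temozolomide or topotecan), alone or with PARP-1 inhibitor fixed at 0.4 µM. Drugs were added from DMSO stocks, giving 1% DMSO final. Growth was read by SRB assay and normalised to the 1% DMSO control or to inhibitor alone. PF50 is the ratio of drug GI50 alone to drug GI50 with inhibitor.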

In test [2] the test system is A549. The test is described as follows: Compound was evaluated for cytotoxic potentiation factor of topotecan in human A549 tumor cell line at 0.4 uM concentration. Format: functional. In short, it runs like this: as §1
Test [3] concerns LoVo. In words: Compound was evaluated for cytotoxic potentiation factor of topotecan in human LoVo cancer cell line at 0.4 uM concentration. Format: functional. In short, it runs like this:
as §1

Test [4] deals with LoVo. The test is described as follows: Cytotoxic potentiation factor of temoxolomide in human LoVo cancer cell line at 0.4 uM concentration. It is filed as functional. The procedure, abridged: as §1
For test [5], the target named is Poly [ADP-ribose] polymerase 1 (Homo sapiens, UniProt P09874).
Poly [ADP-ribose] polymerase 1, sequence (P09874 whole entry): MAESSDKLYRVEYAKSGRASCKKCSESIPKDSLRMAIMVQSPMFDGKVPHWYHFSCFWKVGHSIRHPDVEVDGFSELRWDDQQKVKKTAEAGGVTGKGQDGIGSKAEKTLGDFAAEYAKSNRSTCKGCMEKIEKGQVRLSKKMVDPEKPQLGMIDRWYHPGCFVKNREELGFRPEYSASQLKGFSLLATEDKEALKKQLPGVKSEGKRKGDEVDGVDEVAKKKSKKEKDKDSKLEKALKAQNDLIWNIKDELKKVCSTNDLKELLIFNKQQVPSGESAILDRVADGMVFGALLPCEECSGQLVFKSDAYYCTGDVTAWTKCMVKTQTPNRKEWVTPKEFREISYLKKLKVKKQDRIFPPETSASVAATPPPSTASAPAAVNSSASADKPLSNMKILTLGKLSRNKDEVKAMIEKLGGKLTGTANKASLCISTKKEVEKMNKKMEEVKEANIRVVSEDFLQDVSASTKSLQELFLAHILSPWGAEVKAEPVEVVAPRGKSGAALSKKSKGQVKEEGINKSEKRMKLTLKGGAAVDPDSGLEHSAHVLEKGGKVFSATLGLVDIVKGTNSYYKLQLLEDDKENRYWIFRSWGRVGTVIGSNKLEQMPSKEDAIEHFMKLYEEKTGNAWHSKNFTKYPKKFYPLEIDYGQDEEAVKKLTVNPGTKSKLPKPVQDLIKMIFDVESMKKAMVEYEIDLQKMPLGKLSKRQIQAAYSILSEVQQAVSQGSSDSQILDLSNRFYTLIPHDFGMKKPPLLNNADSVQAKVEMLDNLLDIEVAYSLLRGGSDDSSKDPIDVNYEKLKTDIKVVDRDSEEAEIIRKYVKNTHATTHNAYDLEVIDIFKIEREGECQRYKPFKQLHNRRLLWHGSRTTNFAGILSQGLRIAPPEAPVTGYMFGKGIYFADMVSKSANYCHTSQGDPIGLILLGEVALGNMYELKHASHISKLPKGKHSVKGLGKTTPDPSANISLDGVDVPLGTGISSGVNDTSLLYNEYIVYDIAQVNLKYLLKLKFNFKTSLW

Take `NC(=O)c1cccc2[nH]c(-c3ccc(CN4CCCC4)cc3)nc12`: the PF50 with A549 [1] worked out at 1.5; in the test with A549 [2], 1.8; in the test with LoVo [3], 1.5; in the test on LoVo [4], 5.2. The inhibitory constant (Ki) in test [5] worked out at 5.9 nM.
In the case of `CN1CCN(Cc2cccc(-c3nc4c(C(N)=O)cccc4[nH]3)c2)CC1`, the Ki in test [5] came to 9.8 nM.
Still for that read-out and setting: the same measure for `NC(=O)c1cccc2[nH]c(-c3ccc(CN4CCCCC4)cc3)nc12`: 7.2 nM.
As to `NC(=O)c1cccc2[nH]c(-c3ccc(CN4CCOCC4)cc3)nc12`, the Ki in test [5] was 12 nM.
Still for that read-out and setting: the same measure for `NC(=O)c1cccc2[nH]c(-c3cccc(CN4CCOCC4)c3)nc12`: 31 nM.
The same measure, in the same setting: the same measure for `NC(=O)c1cccc2[nH]c(-c3ccc(CN(CCO)CCO)cc3)nc12`: 4.5 nM.
Take `NC(=O)c1cccc2[nH]c(-c3cccc(CN4CCCC4)c3)nc12`: the results for the PF50 with LoVo [3] and with LoVo [4] were 1.1 and 1.7, respectively. The affinity in test [5], expressed as Ki, was 10.2 nM.
Take `CN(C)Cc1ccc(-c2nc3c(C(N)=O)cccc3[nH]2)cc1`: the PF50 in the test with A549 [1] was determined as 1.6; with A549 [2], 1.9; in the test with LoVo [3], 1.7; with LoVo [4], 4. This compound yielded an inhibition constant (Ki) in test [5] of 4.5 nM.
With `NC(=O)c1cccc2[nH]c(-c3cccc(CN(CCO)CCO)c3)nc12`, the PF50 with A549 [1] and in the test with A549 [2] was 1.1 in each case. In test [5], the affinity corresponds to a Ki of 272 nM.
`CN1CCN(Cc2ccc(-c3nc4c(C(N)=O)cccc4[nH]3)cc2)CC1`: the affinity in test [5] corresponds to a Ki of 8.7 nM. This counts as single-digit nanomolar.
For `CN(C)Cc1cccc(-c2nc3c(C(N)=O)cccc3[nH]2)c1`, the values for the PF50 in the test on LoVo [3] and in the test with LoVo [4] were 1.4 and 1.7, respectively. Besides, in test [5], affinity was put at a Ki of 5.6 nM.
